Cneo AK release: Cryptococcus neoformans cell lysis inducers, primary screen, AK release luminescence, single concentration; 360,000 tested, 0.2% active; C. neoformans lysis, adenylate kinase release luminescence, 4 h; normalised: neutral wells 0, clomiphene wells 100; lysis activity, % at 15 µM; AID 651654, 2012;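 active = mean lysis activity across replicates of at least 80%, whatever share of replicates individually reach that level; inactive = mean lysis activity below 80%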
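Schedule: static 4 h at 37 °C with compound, 1 h detection; system: C. neoformans cells; benchmarks: Clomiphene as positive control; buffer or medium: fresh YPD medium; measure: luminescence rise reflecting yeast cell lysis; measured by: luminescent adenylate kinase detection reagent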
rRNA inh HTS: reduced GFP signal of wild-type E. coli, primary screen, bacterial rRNA inhibitor project, GFP/RFP fluorescence, OD600, single point; GFP signal change (wild-type ribosome), % (concentration not given with the values); E. coli WT GFP vs humanized-ribosome RFP mutants, 24 h; stronger effect = lower value; DMSO median 0, no signal -100; 350,000 tested, 1.6% active; AID 720706, 2013;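 active = significant combined selectivity score with lowered wild-type GFP, culture density cut under 30%, mutant RFP and density less affected; inactive = any of these conditions unmet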
Vif inh: HIV Vif self-association inhibitors, primary screen, imaging, HEK293T, single point. 340,000 tested, 0.35% active. HEK293T cells, Vif self-association by quenched fluorescence, 24 h. inhibition, % at 7.49 µM; in the data active = inhibition above about 50%, passing the limit was not always enough
PglD inh: C. jejuni PglD acetyltransferase inhibitors, primary screen, biochemical, DTNB colorimetric, single point | UDP-N-acetylbacillosamine N-acetyltransferase PglD (Campylobacter jejuni) | purified PglD enzyme, DTNB colorimetric CoA detection | 360,000 tested, 0.098% active | inhibition, % at 12.5 µM; in the data active = inhibition above about 16%, passing the limit was not always enough
FGF22 binding: binders of human FGF22 protein, primary screen, FGF22 synaptogenesis inhibitor project, biophysical, thermal shift, single point. Fibroblast growth factor 22 (Homo sapiens), Q9HCT0. recombinant FGF22 thermal shift, SYPRO orange fluorescence; percent of sucrose octasulfate shift, DMSO zero. activity (Tm shift, normalised), % at 9.99 µM. 340,000 tested, 1.5% active. AID 651658, 2012;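 active = mean Tm shift, scaled 0 neutral to 100 positive control, at about 1.3% or above, every replicate too, limit read from the data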
Target sequence (Q9HCT0 whole entry, looked up): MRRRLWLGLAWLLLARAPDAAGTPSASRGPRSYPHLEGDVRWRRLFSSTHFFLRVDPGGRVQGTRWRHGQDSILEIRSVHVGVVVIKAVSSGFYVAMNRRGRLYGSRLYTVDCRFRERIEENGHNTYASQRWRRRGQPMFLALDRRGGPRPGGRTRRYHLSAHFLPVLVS
PGC1a acetyl inh: inhibitors of PGC1a acetylation signal, primary screen, cell-based, U2OS, AlphaScreen, inhibitor mode | AlphaScreen anti-acetyl-lysine; with virally co-expressed GCN5 acetyltransferase | inhibition, % at 15.6 µM | 350,000 tested, 0.17% active | AID 651687, 2012;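 active = every replicate shows inhibition of at least 40%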;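 also: 0% = neutral control wells and 100% = positive control wells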
* hit, by the source's call. In the library only some 2.9% were active in any assay of this set; here they are far more common.

For O=C(Cc1ccccn1)N1CCCCN2[C@@H](CO)[C@@H](c3ccc(-c4ccc(F)cc4)cc3)[C@@H]2C1 the results were Cneo AK release 1, rRNA inh HTS -5, PglD inh -1, FGF22 binding -1 and PGC1a acetyl inh 9.
For COc1ccccc1N1CCN(Cc2ccccc2Cl)CC1 the results were Cneo AK release -4, Vif inh 1, PglD inh 6 and PGC1a acetyl inh -13.
For CCCNC(=O)[C@H]1[C@H](CO)[C@H]2Cn3c(cccc3=O)[C@@H]1N2CCC the results were Cneo AK release -2, rRNA inh HTS 3, PglD inh 2 and FGF22 binding 0.
O=C(Cc1ccccc1)OCn1nnc2ccccc2c1=O was read as Cneo AK release -1, rRNA inh HTS -1, Vif inh 140*, PglD inh -6, FGF22 binding 0 and PGC1a acetyl inh -1.
`COC(=O)[C@@H]1[C@@H](CO)[C@@H]2Cn3c(ccc(-c4ccncc4)c3=O)[C@H]1N2S(=O)(=O)c1ccccc1C` gave Cneo AK release -1, rRNA inh HTS 3, PglD inh 0 and FGF22 binding 0.
For COc1ccc(-n2nnnc2C(CCc2ccccc2)N2CCC(n3c(=O)[nH]c4ccccc43)CC2)cc1 (configuration not stated) the results were Cneo AK release 0, rRNA inh HTS 12, PglD inh 6, FGF22 binding 0 and PGC1a acetyl inh 55*.
O=C(Cc1ccccc1)N1CC2(C1)[C@H](c1ccccc1)[C@H](CO)N2Cc1cccc(F)c1 was read as rRNA inh HTS -8, FGF22 binding 0 and PGC1a acetyl inh -17.
For COC(=O)[C@H]1[C@H](CO)[C@H]2Cn3c(ccc(-c4ccccc4F)c3=O)[C@@H]1N2CC1CCCC1 the results were Cneo AK release -2, rRNA inh HTS -3, PglD inh 0 and FGF22 binding 0.
For Cn1cc(C(=O)NP(=O)(N2CCOCC2)N2CCOCC2)c2ccccc21 the results were Cneo AK release 1, rRNA inh HTS 10, Vif inh -12, FGF22 binding 44* and PGC1a acetyl inh -22.
`OC1(c2ccc(F)cc2)CCNC1` (configuration not stated) gave Cneo AK release 1, Vif inh 82*, PglD inh 1 and PGC1a acetyl inh -6.
Screening OC(c1ccccc1)(c1ccccc1)C1CN2CCC1CC2 (configuration not stated) returned rRNA inh HTS 15, Vif inh 9 and FGF22 binding 44*.
For COC(=O)C1C(O)C(C)C(O)C(C)/C=C\C=C(/C)C(=O)Nc2c(C)c(OC(C)=O)c3c(c2O)C(=O)C(C)=C2OCOC(=C23)/C(C)=C/C(C)(O)C(O)C(C)C1O (configuration not stated) the results were Cneo AK release -2, rRNA inh HTS -17*, Vif inh -1, PglD inh 1 and FGF22 binding 0.
Screening COc1ccc2c(c1)C(c1ccc(N(CCCl)CCCl)cc1)=NCC2 returned Cneo AK release 3, rRNA inh HTS -58, Vif inh -8, PglD inh -2, FGF22 binding 0 and PGC1a acetyl inh -17.
For Cc1ccc(-n2c(O)c(C=Nc3ccc(S(N)(=O)=O)cc3)c(=O)[nH]c2=O)cc1 the results were Cneo AK release -2, rRNA inh HTS 22, Vif inh 25, PglD inh 7, FGF22 binding 43* and PGC1a acetyl inh -8.
For COc1ccc(N2C(=O)C(=O)N(c3ccc(OC)cc3)P2(=O)N(CCCl)CCCl)cc1 the results were Cneo AK release -2, rRNA inh HTS 10, Vif inh 3, PglD inh -3, FGF22 binding 43* and PGC1a acetyl inh -6.
For CN1C(=O)C(=Cc2ccc(N3CCCCC3)o2)C(=O)N(C)C1=S the results were Vif inh -3 and PGC1a acetyl inh 8.
Screening C[C@H]1CCCC(=O)CCC/C=C/c2cc(O)cc(O)c2C(=O)O1 returned Cneo AK release 0, Vif inh 1, PglD inh 1 and FGF22 binding -1.
C[C@H]1CCC/C=C/[C@@H]2C[C@H](O)C[C@H]2[C@H](O)/C=C/C(=O)O1 was read as Cneo AK release -2, Vif inh 10, PglD inh 1, FGF22 binding 0 and PGC1a acetyl inh 69*.
Screening COC(=O)C[C@H]1CC[C@@H]2NC[C@@H](O)COC[C@H]2O1 returned Cneo AK release 3, rRNA inh HTS 4, PglD inh 3, FGF22 binding 0 and PGC1a acetyl inh -8.
Screening C[C@]12CCC(=O)C=C1CC[C@@H]1C2CC[C@]2(C)C(=O)CCC12 (some centres not stated) returned Cneo AK release -2, rRNA inh HTS -38*, Vif inh -8, PglD inh 2, FGF22 binding 0 and PGC1a acetyl inh -3.
Screening O=C(Cc1cccnc1)N1CCCCN2[C@H](C1)[C@@H](c1ccc(C#CC3CC3)cc1)[C@@H]2CO returned Cneo AK release 0, PglD inh 5, FGF22 binding 0 and PGC1a acetyl inh 2.
`CCOC(=O)[C@]1(C#N)[C@@H]2C=CC(C(N)=O)=CN2[C@@H](C(N)=O)[C@@H]1c1ccc(F)cc1` gave rRNA inh HTS 6, Vif inh 2 and PGC1a acetyl inh 88*.
Screening COc1cccc(-c2ccc3n(c2=O)C[C@H]2[C@H](CO)[C@@H](C(=O)O)[C@@H]3N2Cc2ccccc2F)c1 returned rRNA inh HTS -3.
Screening O=Cc1cn(Cc2c(F)cccc2Cl)c2ccccc12 returned Cneo AK release 0, rRNA inh HTS -27*, Vif inh -1, PglD inh 4, FGF22 binding 0 and PGC1a acetyl inh 0.
`CCCCn1nnnc1C(CCSC)N1CCC(n2c(=O)[nH]c3ccccc32)CC1` (configuration not stated) gave Cneo AK release -24, rRNA inh HTS -3, Vif inh -2, PglD inh -2, FGF22 binding 0 and PGC1a acetyl inh 9.
For N#Cc1ccc(-c2ccc([C@H]3[C@H](CO)N4CCCCN(C(=O)Cc5ccccc5)C[C@@H]34)cc2)cc1 the results were Cneo AK release 2, rRNA inh HTS -22, PglD inh 0, FGF22 binding 1 and PGC1a acetyl inh 0.
`CC1OC(OC2CC(O)C3(CO)C4C(O)CC5(C)C(C6=CC(=O)OC6)CCC5(O)C4CCC3(O)C2)C(O)C(O)C1O` (configuration not stated) gave Cneo AK release 1, rRNA inh HTS 3, Vif inh -26, PglD inh -1, FGF22 binding 0 and PGC1a acetyl inh 81*.
For CSc1ccc(C(=O)C2CCCN(Cc3cnc(SC)nc3)C2)cc1 (configuration not stated) the results were Cneo AK release -3, rRNA inh HTS -18, Vif inh -6, PglD inh 1, FGF22 binding 44* and PGC1a acetyl inh 0.

From PubChem BioAssay
